Experimental data reported in ChEMBL document CHEMBL1909531, “Mitochondrial respiration inhibitors suppress protein translation and hypoxic signaling via the hyperphosphorylation and inactivation of translation initiation factor eIF2α and elongation factor eEF2” (J Nat Prod, 2011).
Calls of active or inactive are those of the source. The rule behind the calls is not given here.

How the values were obtained:
T47D [1] = experiment: Ratio of IC50 for 1, 10-phenanthroline-induced HIF1 activation in human T47D cells to IC50 for hypoxia-induced HIF1 activation in human T47D cells; format: cell-based
[2] = target: Hypoxia inducible factors; HIF-1-alpha, HIF-2-alpha (Homo sapiens, UniProt Q16665+Q99814); experiment: Inhibition of HIF1-mediated induction of Glut-1 mRNA expression in hypoxia-stimulated human T47D cells at 0.3 to 3 uM after 16 hrs by RT-PCR analysis; format: cell-based
T47D [3] = experiment: Inhibition of 1, 10-phenanthroline-induced HIF1alpha protein accumulation in human T47D cells at 3 uM after 4 hrs by Western blot analysis; format: functional, cell-based
T47D [4] = experiment: Inhibition of cellular respiration in human T47D cell at 0.03 to 1 uM by oxygen consumption assay; format: functional, cell-based
Procedure, shortened: (§1)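 Oxygen consumption of intact T47D cells measured with a Clark-type electrode, in serum-free DMEM/F12 at 30 °C.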

T47D [5] = experiment: Inhibition of cellular respiration in human T47D cells at 1 uM by oxygen consumption assay; format: functional; procedure, shortened: as §1
T47D [6] = experiment: Reduction in ATP level in human T47D cells after 72 hrs by HPLC-UV analysis; format: functional, cell-based
Procedure, shortened: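 5 × 10^5 cells per well seeded in DMEM/F12 with 10% FBS. After 24 h, half the medium replaced with serum-free DMEM/F12 containing compound. After exposure, cells washed in cold DPBS and extracted with cold 0.4 M perchloric acid, then neutralized with K2CO3. ATP quantified by reversed-phase C18 HPLC-UV using 50 mM potassium phosphate pH 6.0/MeOH at 0.7 mL/min.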

T47D [7] = experiment: Reduction in ATP level in human T47D cells by HPLC-UV analysis at 1 uM after 72 hrs; format: functional, cell-based
Procedure, shortened: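 Cells seeded at 5 × 10^5 per well in DMEM/F12 with 10% FBS; after 24 h, half the medium was replaced with serum-free medium containing compound. Cells washed with cold DPBS, extracted with cold 0.4 M perchloric acid, neutralized with K2CO3. Nucleotides quantified by C18 HPLC-UV, 50 mM potassium phosphate pH 6.0/MeOH mobile phase, 0.7 mL/min.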

[8] = target: Serine/threonine-protein kinase mTOR (Homo sapiens) (UniProt P42345); experiment: Inhibition of mTOR-mediated 4E-BP1 phosphorylation on Thr 37/46 in human T47D cells at 1 to 10 uM after 30 mins by Western blotting; format: cell-based
[9] = target: Serine/threonine-protein kinase mTOR (Homo sapiens) (UniProt P42345); experiment: Inhibition of mTOR-mediated rpS6 phosphorylation on Ser 235/236 in human T47D cells at 1 to 10 uM after 30 mins by Western blotting; format: cell-based
[10] = target: Serine/threonine-protein kinase mTOR (Homo sapiens) (UniProt P42345); experiment: Inhibition of mTOR in human T47D cells assessed as eEF2 hyperphosphorylation on Ser 56 at 1 to 10 uM after 30 mins by Western blotting; format: cell-based
Procedure, shortened: (§2)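 Cells seeded at 0.8 × 10^6 per well, exposed 30 min at 37 °C, 5% CO2, in DMEM/F12 with 5% FBS. Lysed in modified RIPA (pH 7.6) with protease and phosphatase inhibitors; 40 µg protein run on 4–20% gels, nitrocellulose transfer. Phospho-specific and total eIF2α/eEF2 primaries at 1:1,000, HRP anti-rabbit at 1:2000, chemiluminescence on film.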

[11] = target: Serine/threonine-protein kinase mTOR (Homo sapiens) (UniProt P42345); experiment: Inhibition of mTOR-mediated eIF4E phosphorylation on Ser 209 in human MDA-MB-231 cells at 1 to 10 uM after 30 mins by Western blotting; format: cell-based
[12] = target: Serine/threonine-protein kinase mTOR (Homo sapiens) (UniProt P42345); experiment: Inhibition of mTOR in human MDA-MB-231 cells assessed as eEF2 hyperphosphorylation on Ser 56 at 1 to 10 uM after 30 mins by Western blotting; format: cell-based; procedure, shortened: as §2
T47D [13] = experiment: Inhibition of cellular respiration in human T47D cells at 0.3 uM by oxygen consumption assay in presence of complex 3 substrate antimycin A; format: functional, cell-based

## CC(C)CC(=O)O[C@@H]1CC[C@]2(C)[C@H]3CC[C@]45C[C@]4(CC[C@@H]5[C@@H]4C[C@H]([C@@H]5OC5(C)C)OC4O)[C@]3(C)[C@H](O)C[C@H]2C1(C)C (stereo partly drawn) [SKIMMIAREPIN A]
T47D [1]
  Ratio IC50: 80
[2]
  inhibition: Active
T47D [3]
  inhibition: inactive
T47D [4]
  inhibition: Dose-dependent effect
T47D [5]
  inhibition at 1 µM: 73%
T47D [6]
  Activity: Dose-dependent effect
T47D [7]
  Activity: Active
[8]
  inhibition: inactive
[9]
  inhibition: inactive
[10]
  Activity: Dose-dependent effect
[11]
  inhibition: inactive
[12]
  Activity: Dose-dependent effect
T47D [13]
  inhibition: inactive
